Screening results (PubChem BioAssay)
Shown are actives, neighbours in structure and some others; about 0.54% of the full set was active somewhere.
ARFGAP1 inh = rat ARFGAP1 inhibition; Arfgap1-stimulated ARF1 GTP hydrolysis, GDP FP detection; 360,000 compounds, 0.26% hits; AID 651572; inhibition, % at 16.5 µM;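 active = inhibition above a per-plate limit, mean inhibition of low control wells plus 3 SD, cut at about 25% in these data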;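 note: 0% = DMSO wells with enzyme and 100% = wells lacking Arfgap1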
Target sequence (Q62848 1-136 limits assumed): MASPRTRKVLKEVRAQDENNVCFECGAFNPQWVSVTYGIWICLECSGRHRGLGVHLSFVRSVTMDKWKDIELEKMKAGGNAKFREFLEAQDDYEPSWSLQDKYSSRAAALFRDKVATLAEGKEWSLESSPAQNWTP
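system = rat Arfgap1 catalytic domain, aa 1-136 | technique = FP, GDP Alexa 633 tracer displaced from anti-GDP antibody, 620/688 nm | compound = one concentration, 16.5 µM, DMSO 1.26% | medium = HEPES-based buffer, pH 7.5 | timing = compound-enzyme preincubation 20 min, reaction 120 min, detection 60 min, 25 °C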
ASAP1 inh = blocks human ASAP1-stimulated Arf1 GTP hydrolysis. 360,000 compounds, 0.19% hits. GDP FP detection. Q9ULH1. inhibition, % at 16.5 µM; in the data active = inhibition above about 25%;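 note: 0% = vehicle with enzyme and substrate and 100% = no enzyme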
PP5 inh = inhibitors of human protein phosphatase 5 (PP5) | P53041 | purified PP5c, OMFP substrate fluorescence | inhibition, % at 6.7 µM | 320,000 compounds, 0.18% hits | AID 1987;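 active = inhibition above the campaign's mean inhibition across all tested compounds plus 3 SD, cut at about 9.5% in these data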;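 note: 0% = DMSO only and 100% = 100 µM cantharidin control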
Target sequence (P53041 whole entry, looked up): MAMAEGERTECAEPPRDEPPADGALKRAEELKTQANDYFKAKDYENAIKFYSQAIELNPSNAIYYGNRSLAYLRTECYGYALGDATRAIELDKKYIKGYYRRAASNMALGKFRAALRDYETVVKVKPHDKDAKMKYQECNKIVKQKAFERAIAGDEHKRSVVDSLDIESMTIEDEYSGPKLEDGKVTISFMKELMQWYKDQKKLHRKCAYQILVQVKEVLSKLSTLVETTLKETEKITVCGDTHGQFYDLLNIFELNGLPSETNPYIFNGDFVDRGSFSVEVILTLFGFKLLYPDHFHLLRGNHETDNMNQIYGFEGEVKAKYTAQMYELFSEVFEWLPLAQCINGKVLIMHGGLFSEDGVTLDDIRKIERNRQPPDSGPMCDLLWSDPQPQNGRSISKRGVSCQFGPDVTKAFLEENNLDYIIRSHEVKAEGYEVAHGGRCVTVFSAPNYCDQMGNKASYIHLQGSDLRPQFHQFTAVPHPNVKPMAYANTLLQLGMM
PKD1 inh = PKD1 (human) kinase inhibition. Q15139. inhibition, % (no concentration beside the values). AID 797. 200,000 compounds, 0.056% hits. PKD1 kinase fluorescence polarization assay; in the data active = inhibition above about 50%
PP5 inh confirm = confirmation of human PP5 phosphatase inhibitors; 460 compounds, 22% hits; inhibition, % at 6.7 µM; shares compounds with PP5 inh; AID 2331; Purified PP5, fluorogenic phosphatase substrate, fluorescence; in the data active = inhibition above about 9.5%
PP1 counter 3x = inhibits human PP1 phosphatase in PP5 counter-screen. shares compounds with PP5 inh. PP1 enzyme, fluorescent phosphatase substrate. inhibition, % at 6.7 µM. 460 compounds, 4% hits. AID 2355; in the data active = inhibition above about 16%
Numbers without * were called inactive; / = no result given.

SMILES | ARFGAP1 inh | ASAP1 inh | PP5 inh | PKD1 inh | PP5 inh confirm | PP1 counter 3x
Cn1c(SCC(=O)N2c3ccccc3CCc3ccccc32)nnc1-c1ccc(O)cc1 | -1 | -11 | 9.7* | -6 | -4 | -6
CCCNC(=O)C1(C)CCCN(C(=O)c2cc(F)cc(F)c2)C1 (stereo unspecified) | -15 | -13 | / | / | / | /
CC(C)(C)OC(=O)NCCCC[C@H](NC(=O)c1nc[nH]c1C(=O)N[C@@H](CCCCNC(=O)OC(C)(C)C)C(=O)OC(C)(C)C)C(=O)OC(C)(C)C | 15 | 10 | 16* | / | 11* | 12
COC(=O)c1ccc(C2C(C(=O)OCC(C)C)=C(C)N=C3SCCC(=O)N32)cc1 (stereo unspecified) | 1 | -5 | 10* | -6 | -1 | 1
C[C@@H]1CCCCO[C@H](CN(C)C(=O)Nc2ccc3c(c2)OCO3)[C@H](C)CN([C@@H](C)CO)C(=O)c2cc(NS(=O)(=O)c3ccc(Cl)cc3)ccc2O1 | 2 | 18 | / | / | / | /
COC(=O)[C@@]12C[C@@H](CC(=O)N3CCOCC3)C(=O)N(Cc3ccccc3)C1=CCC(C)(C)C2 | -3 | -9 | / | / | / | /
CC(=O)Nc1ccc2c(c1)OCCO2 | 6 | -11 | 2 | -9 | / | /
Cc1ccc(N2C(=O)[C@@H]3[C@H](C2=O)C2c4ccccc4C=CN2[C@@H]3C(=O)c2ccco2)c(C)c1 (stereo partly specified) | 5 | 12 | 2 | 4 | / | /
CN(C)CCNc1ncnc2sc(-c3ccccc3)cc12 | -13 | -8 | -2 | / | / | /
CCOc1ccc(S(=O)(=O)NC(C)(C)C)cc1-c1nc2c(C(C)(C)C)nn(C)c2c(=O)[nH]1 | 7 | 4 | 10* | -1 | 3 | 4
COc1ccc(-c2cc(=O)c3cccc(CC(=O)O)c3o2)cc1 | 4 | 2 | / | / | / | /
CCCCCNC(=O)C(c1ccc(C#N)cc1)n1c(=O)c(-c2ccco2)nc2ccccc21 (stereo unspecified) | -2 | -9 | / | / | / | /
O=C1c2ccccc2C(=O)C12OC2c1ccc(Cl)cc1 (stereo unspecified) | / | / | 11* | 3 | 32* | 4
O=C(Nc1ccc(Cl)cc1)OC[C@@H]1CSCCS(=O)(=O)N1 | -1 | 7 | / | / | / | /
CC(C)CCn1c(N)c(S(=O)(=O)c2cccs2)c2nc3ccccc3nc21 | 6 | 13 | 10* | -12 | 7 | 4
O=C(c1n[nH]c(=O)c2ccccc12)N1CCN(c2ccccc2Cl)CC1 | -10 | -14 | 1 | 20 | / | /
CC(=O)Nc1ccc(Br)c(Cl)c1 | 7 | -6 | 11* | / | -6 | -6
O=C(O)CCCN1C(=O)C2C3CCC(O3)C2C1=O (stereo unspecified) | 14 | -20 | 17* | 2 | 7 | 4
O=C(N[C@H](C(=O)N1CCC[C@H]1C(=O)NCCc1ccccc1Cl)C1CCCCC1)c1cccs1 | -2 | -8 | / | / | / | /
CCCc1[nH]c2ccc(C(=O)OC)cc2c1CCC | 4 | 2 | 7 | / | / | /
CCCC(=O)OC[C@H]1CN(C2CCCC2)S(=O)(=O)c2c(Oc3ccccc3)cccc2O1 | 11 | -5 | / | / | / | /
CCOC(=O)c1c(NC(=O)c2ccc(S(=O)(=O)N(C)CC3CCCO3)cc2)sc2c1CCN(C)C2 (stereo unspecified) | 4 | 13 | 3 | / | / | /
C[C@H](NC(=O)c1nc[nH]c1C(=O)N[C@@H](CCCCNC(=O)OC(C)(C)C)C(=O)OC(C)(C)C)C(=O)OC(C)(C)C | 3 | 1 | 9.6* | / | 5 | 6
Cc1ccc(S(=O)(=O)N2CCOCC2)cc1NC(=O)COC(=O)CSc1ccc(Br)cc1C | 1 | 9 | 11* | -2 | 1 | 6
COC(=O)[C@]12C[C@H](CC(=O)NCc3cccs3)C(=O)N(Cc3ccccc3)C1=C[C@H](C(C)C)O[C@@H]2C1CC1 | 9 | 1 | / | / | / | /
SMILES | ARFGAP1 inh | ASAP1 inh | PP5 inh | PKD1 inh | PP5 inh confirm | PP1 counter 3x
COc1cc2c(cc1OC)C(c1cccs1)N(C(=O)C(C)C)CC2 (stereo unspecified) | 13 | -1 | 9.9* | -9 | -5 | -5
O=C(NC1CCCCCC1)C1c2ccccc2C(=O)N1Cc1ccco1 (stereo unspecified) | -1 | -3 | 11* | 8 | -5 | -4
O=C(Nc1ccc(C(O)(C(F)(F)F)C(F)(F)F)cc1)c1ccc(Cl)c([N+](=O)[O-])c1 | 6 | 15 | 11* | 2 | 6 | 6
COC(=O)C1[C@H]2C(=O)N(Cc3cccs3)C[C@]23C=C[C@H]1O3 (stereo partly specified) | -7 | 6 | 0 | -5 | / | /
Cc1[nH]n(-c2ccccc2)c(=O)c1C(C[N+](=O)[O-])c1ccc(Br)cc1 (stereo unspecified) | 20 | 6 | 2 | 5 | / | /
COc1cccc(C(C[N+](=O)[O-])c2c(C)[nH]n(-c3ccccc3)c2=O)c1 (stereo unspecified) | 12 | 3 | 12* | / | -1 | -2
CCC(CC)C(=O)Nc1cccc(C(=O)Nc2ccc(OC)cc2[N+](=O)[O-])c1 | 11 | 8 | 10* | -8 | -4 | -4
Cc1cc(C)cc(NC(=O)C2C3C=CC(O3)C2C(=O)O)c1 (stereo unspecified) | -9 | 19 | 20* | / | 0 | 19*
CC(C)Nc1nc(NC(C)C)nc(C(N)=O)n1 | 7 | 1 | 11* | 4 | -7 | -6
CC(Oc1ccc(Cl)cc1Cl)c1nc(-c2ccc(NC(=O)c3cccnc3)cc2)no1 (stereo unspecified) | 4 | 14 | 4 | 2 | / | /
O=C(CSc1ncn[nH]1)NCc1ccc(Cl)cc1 | -10 | -1 | 3 | / | / | /
O=C(c1ccc([N+](=O)[O-])cc1)N1CCN(c2ncc(Br)cn2)CC1 | 3 | 10 | 11* | / | -4 | -3
O=C1NC[C@@H](CCCCN2CCN(CCc3ccccc3)C(=O)C2=O)N(CCc2ccc(O)cc2)C1=O | -2 | -2 | / | / | / | /
Cc1onc(-c2c(F)cccc2Cl)c1C(=O)Oc1ccccc1 | -2 | 0 | / | / | / | /
Oc1ccc(/C=N/Nc2cc(N3CCCC3)nc(N3CCCC3)n2)cc1 | 28* | 13 | 16* | -8 | 37* | 14
C[C@H](O)[C@@H]1CN2CCc3ccc(-c4ccc5c(c4)OCO5)cc3[C@@H]2C[C@@H]1N(C)Cc1cc(Cl)cc(Cl)c1 | 2 | -3 | / | / | / | /
O=C(Nc1c(F)cc(F)cc1Br)c1cc(-c2ccccc2)on1 | 2 | -6 | 12* | / | -3 | -2
Cc1onc(-c2ccccc2)c1C(=O)OCC(=O)Nc1ccc(OC(F)(F)F)cc1 | 6 | 6 | 9.7* | / | 7 | 6
CCCCCCCCN1C(=O)[C@H](CC(=O)NCc2cccc3ccccc23)C[C@@]2(C(=O)OCC)CCC=C12 | 3 | -14 | / | / | / | /
Cc1ccc(Cl)cc1NC1=C/C(=N\S(=O)(=O)c2cccs2)c2ccccc2C1=O | 11 | 19 | 11* | -4 | 42* | 11
